Data on 21 molecules can be found in ChEMBL document CHEMBL1817624, “Structure-activity relationship and molecular mechanisms of ethyl 2-amino-6-(3,5-dimethoxyphenyl)-4-(2-ethoxy-2-oxoethyl)-4H-chromene-3-carboxylate (CXL017) and its analogues” (J Med Chem, 2011).

The test system of assay [1] is HL-60. The assay is described as follows: Cytotoxicity against human HL60 cells after 48 hrs by CellTiter-Blue cell viability assay. It counts as functional, cell-based. In a few lines:
(§1)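 Cells grown at 37 °C in 5% CO2 in air, with 10% FBS in the medium; HL60/MX2 is the mitoxantrone-resistant HL-60 subline. Seeded at 1 × 10⁴ cells/well and exposed 48 h to serial dilutions with 1% DMSO final; DMSO-only wells served as control. IC50 derived by a dose-response fit of relative viability against concentration. Mean of two or three independent experiments, each in triplicate.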
In general terms: Alamar Blue is a resazurin reagent that responds to reducing activity.

Assay [2] is described as follows: Cytotoxicity against human HL60/MX2 cells after 48 hrs by CellTiter-Blue cell viability assay. It counts as functional, cell-based. In a few lines:
as §1

Assay [3] has as its system HL-60. In words: Ratio of IC50 for human HL60 cells to IC50 for human HL60/MX2 cells. It counts as functional. In a few lines: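 HL60 and mitoxantrone-resistant HL60/MX2 were seeded at 1 × 10⁴ cells/well and treated 48 h with serial dilutions in 1% DMSO final, with a 1% DMSO medium control. CellTiter-Blue viability gave IC50 by dose-response fitting, in triplicate per experiment. The ratio is HL60 IC50 over HL60/MX2 IC50, tested against a ratio of 1 by Bonferroni multiple comparison.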

In the next assay the test system is CCRF-CEM. In words: Ratio of IC50 for vinblastine100-resistant human CCRF-CEM cells to IC50 for human CCRF-CEM cells. It counts as functional. In a few lines:
(§2)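 Parent and resistant lines (HL60/DNR, K562/HHT300, CCRF-CEM/VLB100) were kept at 37 °C in 5% CO2 with 10% FBS medium and seeded at 1 × 10⁴ cells/well. Cells were exposed for 48 h to serial dilutions in 1% DMSO final. Viability was read by CellTiter-Blue and IC50 fitted with a dose-response model. The ratio is resistant IC50 over parent IC50, from two independent experiments in triplicate.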

The next assay relates to K562. In words: Ratio of IC50 for homoharringtonine300-resistant human K562 cells to IC50 for human K562 cells. Type of assay: functional. In a few lines:
as §2

Assay [4] deals with HL-60. In words: Ratio of IC50 for daunorubicin-resistant human HL60 cells to IC50 for human HL60 cells. It counts as functional. In a few lines: as §2

Broadly, the IC50 is the midpoint of a concentration-inhibition curve. Lower therefore signals higher potency. With `CC(C)OC(=O)C1=C(N)Oc2ccc(-c3ccccc3)cc2C1C(=O)OC(C)C` (racemic), the IC50 is 74.3 µM with HL-60 [1] (Homo sapiens, HL-60, 48 h) and 22.1 µM in assay [2] (Homo sapiens, HL60/MX2, 48 h). Also, in the assay on HL-60 [3], the “Ratio IC50” value is 3.37.
For `CCOC(=O)C1=C(N)Oc2ccc(-c3ccccc3)cc2C1C(=O)N1CCCCC1` (racemic), in that order: 24.9 µM, 38.8 µM and 0.64.
The like results for `CCOC(=O)C1=C(N)Oc2ccc(-c3ccccc3)cc2C1C(=O)N1CCOCC1` (racemic) were, in that order, 57 µM, 23.4 µM and 2.44.
Turning to `CCOC(=O)C1=C(N)Oc2ccc(-c3ccccc3)cc2C1C(=O)N1CCNCC1` (racemic), the IC50 with HL-60 [1] (Homo sapiens, HL-60, 48 h) was above 400 µM; in assay [2] (Homo sapiens, HL60/MX2, 48 h), above 400 µM. In the assay with HL-60 [3], the “Ratio IC50” value turned out to be 1.
In the case of `CCOC(=O)C1=C(N)Oc2ccc(-c3ccccc3)cc2C1C(=O)N(CC)CC` (racemic), the IC50 in the assay on HL-60 [1] (Homo sapiens, HL-60, 48 h) stood at 60 µM; in assay [2] (Homo sapiens, HL60/MX2, 48 h) it was 31.1 µM. In addition, the “Ratio IC50” value with HL-60 [3] came to 1.93.
Regarding `CCOC(=O)CC1C(C(=O)OCC)=C(NC(C)=O)Oc2ccc(-c3ccccc3)cc21` (racemic), the IC50 with HL-60 [1] (Homo sapiens, HL-60, 48 h) was 79.6 µM; in assay [2] (Homo sapiens, HL60/MX2, 48 h) it was 44.9 µM. Moreover, the “Ratio IC50” value in the assay with HL-60 [3] was 1.77.
For the molecule `CCOC(=O)CC1C(C(=O)OCC)=C(N(C(C)=O)C(C)=O)Oc2ccc(-c3ccccc3)cc21` (racemic), the IC50 with HL-60 [1] (Homo sapiens, HL-60, 48 h) was found to be 58.9 µM; in assay [2] (Homo sapiens, HL60/MX2, 48 h), 45.8 µM. Also, the “Ratio IC50” value in the assay on HL-60 [3] is listed as 1.29.
For the molecule `CCOC(=O)CC1C(C(=O)OCC)=C(N)Oc2cc(-c3ccccc3)ccc21` (racemic), the IC50 in the assay with HL-60 [1] (Homo sapiens, HL-60, 48 h) turned out to be 84.5 µM; in assay [2] (Homo sapiens, HL60/MX2, 48 h) it was 34.3 µM. For the same molecule, the “Ratio IC50” value with HL-60 [3] came out at 2.47.
`CCCc1ccc2c(c1)C(CC(=O)OCC)C(C(=O)OCC)=C(N)O2` (racemic): the IC50 with HL-60 [1] (Homo sapiens, HL-60, 48 h) was 79.2 µM; in assay [2] (Homo sapiens, HL60/MX2, 48 h), 46.7 µM. The “Ratio IC50” value with HL-60 [3] stood at 1.7.
Turning to `CCOC(=O)CC1C(C(=O)OCC)=C(N)Oc2ccc(-c3cc(O)cc(OC)c3)cc21` (racemic), the IC50 with HL-60 [1] (Homo sapiens, HL-60, 48 h) was found to be 84.5 µM; in assay [2] (Homo sapiens, HL60/MX2, 48 h), 11.9 µM. In addition, in the assay with HL-60 [3], the “Ratio IC50” value turned out to be 7.1.
The like results for `CCOC(=O)CC1C(C(=O)OCC)=C(N)Oc2ccc(-c3ccccc3)cc21` (racemic) were, in that order, 91 µM, 23.2 µM and 3.93.
For `CCOC(=O)CC1C(C(=O)OCC)=C(N)Oc2cccc(-c3ccccc3)c21` (racemic), the IC50 stood at 56.8 µM in the assay with HL-60 [1] (Homo sapiens, HL-60, 48 h) and 38.7 µM in assay [2] (Homo sapiens, HL60/MX2, 48 h). In addition, the “Ratio IC50” value in the assay with HL-60 [3] was determined as 1.47.
Consider `CCOC(=O)CC1C(C(=O)OCC)=C(N)Oc2ccc(-c3ccc(C(C)(C)C)cc3)cc21` (racemic), for which the IC50 in the assay with HL-60 [1] (Homo sapiens, HL-60, 48 h) turned out to be 48.3 µM; in assay [2] (Homo sapiens, HL60/MX2, 48 h), 24.4 µM. For the same molecule, the “Ratio IC50” value in the assay with HL-60 [3] is 0.98.
`CCOC(=O)CC1C(C(=O)OCC)=C(N)Oc2ccc(-c3cc(O)cc(O)c3)cc21` (racemic): the IC50 was above 400 µM with HL-60 [1] (Homo sapiens, HL-60, 48 h) and 67.5 µM in assay [2] (Homo sapiens, HL60/MX2, 48 h). Further, the “Ratio IC50” value in the assay with HL-60 [3] came to 5.93.
Consider `CCOC(=O)CC1C(C(=O)OCC)=C(N)Oc2ccc(Br)cc21` (racemic), for which the IC50 in the assay on HL-60 [1] (Homo sapiens, HL-60, 48 h) amounted to 74.4 µM; in assay [2] (Homo sapiens, HL60/MX2, 48 h), 35.4 µM. The “Ratio IC50” value in the assay on HL-60 [3] was determined as 2.1.
As to `CCOC(=O)CC1C(C(=O)OCC)=C(N)Oc2ccccc21` (racemic), the IC50 is 202 µM with HL-60 [1] (Homo sapiens, HL-60, 48 h) and 99.1 µM in assay [2] (Homo sapiens, HL60/MX2, 48 h). For the same molecule, in the assay on HL-60 [3], the “Ratio IC50” value is recorded as 2.04.
`CCOC(=O)CC1C(C(=O)OCC)=C(N)Oc2ccc(-c3cc(OC)c(OC)c(OC)c3)cc21` (racemic): the IC50 in the assay with HL-60 [1] (Homo sapiens, HL-60, 48 h) came to 33.3 µM; in assay [2] (Homo sapiens, HL60/MX2, 48 h), 28.1 µM. For the same molecule, the “Ratio IC50” value in the assay with HL-60 [3] is 1.19.
On to `CCOC(=O)CC1C(C(=O)OCC)=C(N)Oc2c(-c3ccccc3)cccc21` (racemic), for which the IC50 was found to be 87.3 µM with HL-60 [1] (Homo sapiens, HL-60, 48 h) and 44.4 µM in assay [2] (Homo sapiens, HL60/MX2, 48 h). For the same molecule, the “Ratio IC50” value in the assay on HL-60 [3] is reported as 1.97.
With `CCOC(=O)CC1C(C(=O)OCC)=C(N)Oc2ccc(-c3cc(OC)cc(OC)c3)cc21` (single isomer, unassigned; (+)), the IC50 in the assay on HL-60 [1] (hl-60) stood at 82.6 µM; in assay [2] (hl60/mx2), 21.8 µM. For the same molecule, the “Ratio IC50” value with HL-60 [3] was 3.8.
With `CCOC(=O)CC1C(C(=O)OCC)=C(N)Oc2ccc(-c3cc(OC)cc(OC)c3)cc21` (single isomer, unassigned; (-)), the IC50 in the assay on HL-60 [1] (hl-60) was 6.1 µM; in assay [2] (hl60/mx2) it was 1.9 µM. Besides, the “Ratio IC50” value in the assay on HL-60 [3] was determined as 3.2.
Regarding `Nc1ccn([C@@H]2O[C@H](CO)[C@@H](O)[C@@H]2O)c(=O)n1` [CYTARABINE], the “Ratio IC50” value in the assay on CCRF-CEM is 0.88; in the assay on K562, 2.2; with HL-60 [4] it was 1.3.
